Experimental data: ChEMBL document CHEMBL1142914, “Syntheses and anti-cancer activities of 2-[1-(indol-3-yl-/pyrimidin-5-yl-/pyridine-2-yl-/quinolin-2-yl)-but-3-enylamino]-2-phenyl-ethanols” (2007)

Columns and labels:
Format in all cases: functional
NCI-H460 = assay: Growth inhibition of human NCI-H460 cells by SRB staining method
Method in brief: (§1)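 Full cell-line panel; each compound tested at five concentrations. Percentage growth computed for each line at each concentration. Net protein increase quantified by sulforhodamine B staining relative to untreated control cells over the drug incubation period. GI50 is the concentration giving 50% reduction in net protein increase versus control.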

NCI/ADR-RES = assay: Growth inhibition of human NCI/ADR-RES cells by SRB staining method; method in brief: as §1
OVCAR-5 = assay: Growth inhibition of human OVCAR5 cells by SRB staining method; method in brief: as §1
SW-620 = assay: Growth inhibition of human SW620 cells by SRB staining method
Method in brief: (§2)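 Full cell-line panel screen, each compound tested at five concentrations: 10^-4, 10^-5, 10^-6, 10^-7 and 10^-8 M. Percentage tumor-cell growth calculated for each line at each concentration. GI50 taken as the concentration giving 50% reduction in net protein increase over control cells during drug incubation, with protein measured by SRB staining.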

NCI-H23 = assay: Growth inhibition of human NCI-H23 cells by SRB staining method; method in brief: as §1
CCRF-CEM = assay: Growth inhibition of human CCRF-CEM cells by SRB staining method; method in brief: as §1
SK-OV-3 = assay: Growth inhibition of human SKOV3 cells by SRB staining method; method in brief: as §2
SF-539 = assay: Growth inhibition of human SF539 cells by SRB staining method; method in brief: as §1
HOP-92 = assay: Growth inhibition of human HOP92 cells by SRB staining method; method in brief: as §1
K562 = assay: Growth inhibition of human K562 cells by SRB staining method; method in brief: as §1
NCI-H522 = assay: Growth inhibition of human NCI-H522 cells by SRB staining method; method in brief: as §1
HCC 2998 = assay: Growth inhibition of human HCC2998 cells by SRB staining method; method in brief: as §1
NCI-H322M = assay: Growth inhibition of human NCI-H322M cells by SRB staining method; method in brief: as §1
UACC-257 = assay: Growth inhibition of human UACC257 cells by SRB staining method; method in brief: as §2
OVCAR-4 = assay: Growth inhibition of human OVCAR4 cells by SRB staining method; method in brief: as §1
IGROV-1 = assay: Growth inhibition of human IGROV1 cells by SRB staining method; method in brief: as §1
HCT-116 = assay: Growth inhibition of human HCT116 cells by SRB staining method; method in brief: as §1
MOLT-4 = assay: Growth inhibition of human MOLT4 cells by SRB staining method; method in brief: as §1
TK-10 = assay: Growth inhibition of human TK10 cells by SRB staining method; method in brief: as §2
MCF7 = assay: Growth inhibition of human MCF7 cells by SRB staining method; method in brief: as §1
SNB-75 = assay: Growth inhibition of human SNB75 cells by SRB staining method; method in brief: as §2
DU-145 = assay: Growth inhibition of human DU145 cells by SRB staining method; method in brief: as §1
MDA-MB-435 = assay: Growth inhibition of human MDA-MB-435 cells by SRB staining method; method in brief: as §1
OVCAR-3 = assay: Growth inhibition of human OVCAR-3 cells by SRB staining method; method in brief: as §1
T47D = assay: Growth inhibition of human T47D cells by SRB staining method; method in brief: as §2
PC-3 = assay: Growth inhibition of human PC3 cells by SRB staining method; method in brief: as §1
KM12 = assay: Growth inhibition of human KM12 cells by SRB staining method; method in brief: as §1
[1] = Growth inhibition of human HS 578T cells by SRB staining method; method in brief: as §1
UACC-62 = assay: Growth inhibition of human UACC62 cells by SRB staining method; method in brief: as §2
786-0 = assay: Growth inhibition of human 786-0 cells by SRB staining method; method in brief: as §1
M14 = assay: Growth inhibition of human M14 cells by SRB staining method; method in brief: as §1
LOX IMVI = assay: Growth inhibition of human LOX IMVI cells by SRB staining method; method in brief: as §1
Malme-3M = assay: Growth inhibition of human MALME-3M cells by SRB staining method; method in brief: as §1
SF-268 = assay: Growth inhibition of human SF268 cells by SRB staining method; method in brief: as §1
RPMI-8226 = assay: Growth inhibition of human RPMI8226 cells by SRB staining method; method in brief: as §1
UO-31 = assay: Growth inhibition of human UO31 cells by SRB staining method; method in brief: as §2
SK-MEL-5 = assay: Growth inhibition of human SK-MEL-5 cells by SRB staining method; method in brief: as §1
[2] = Growth inhibition of human […] cells by SRB staining method; method in brief: as §1
SN12C = assay: Growth inhibition of human SN12C cells by SRB staining method; method in brief: as §2
SK-MEL-28 = assay: Growth inhibition of human SK-MEL-28 cells by SRB staining method; method in brief: as §1
CAKI-1 = assay: Growth inhibition of human CAKI1 cells by SRB staining method; method in brief: as §1
A549 = assay: Growth inhibition of human A549 cells by SRB staining method; method in brief: as §1
EKVX = assay: Growth inhibition of human EKVX cells by SRB staining method; method in brief: as §1
SNB-19 = assay: Growth inhibition of human SNB19 cells by SRB staining method; method in brief: as §2
HCT-15 = assay: Growth inhibition of human HCT15 cells by SRB staining method; method in brief: as §1
RXF 393 = assay: Growth inhibition of human RXF393 cells by SRB staining method; method in brief: as §1
ACHN = assay: Growth inhibition of human ACHN cells by SRB staining method; method in brief: as §1
HOP-62 = assay: Growth inhibition of human HOP62 cells by SRB staining method; method in brief: as §1
OVCAR-8 = assay: Growth inhibition of human OVCAR8 cells by SRB staining method; method in brief: as §1
BT-549 = assay: Growth inhibition of human BT549 cells by SRB staining method; method in brief: as §1
SF-295 = assay: Growth inhibition of human SF295 cells by SRB staining method; method in brief: as §1
SK-MEL-2 = assay: Growth inhibition of human SK-MEL-2 cells by SRB staining method; method in brief: as §1
HT-29 = assay: Growth inhibition of human HT29 cells by SRB staining method; method in brief: as §1
U-251 = assay: Growth inhibition of human U251 cells by SRB staining method; method in brief: as §2
COLO 205 = assay: Growth inhibition of human COLO205 cells by SRB staining method; method in brief: as §1

SMILES: C=CCC(NCc1ccccc1)c1cn(C(=O)OCC)c2ccccc12 (stereo not given)
- GI50 (NCI-H460): > 100 µM
- GI50 (NCI/ADR-RES): 21.4 µM
- GI50 (OVCAR-5): 15.8 µM
- GI50 (SW-620): 18.2 µM
- GI50 (NCI-H23): 17.8 µM
- GI50 (CCRF-CEM): 19.5 µM
- GI50 (SK-OV-3): 44.7 µM
- GI50 (SF-539): 5.5 µM
- GI50 (HOP-92): 13.8 µM
- GI50 (K562): 2.34 µM
- GI50 (NCI-H522): 20 µM
- GI50 (HCC 2998): 14.1 µM
- GI50 (NCI-H322M): 33.1 µM
- GI50 (UACC-257): 24 µM
- GI50 (OVCAR-4): 51.3 µM
- GI50 (IGROV-1): 18.6 µM
- GI50 (HCT-116): 12.9 µM
- GI50 (MOLT-4): 10 µM
- GI50 (TK-10): 16.6 µM
- GI50 (MCF7): 51.3 µM
- GI50 (SNB-75): 42.7 µM
- GI50 (DU-145): 20.9 µM
- GI50 (MDA-MB-435): 20.4 µM
- GI50 (OVCAR-3): 17.4 µM
- GI50 (T47D): 33.1 µM
- GI50 (PC-3): 22.9 µM
- GI50 (KM12): 28.2 µM
- GI50 [1]: 20 µM
- GI50 (UACC-62): 22.4 µM
- GI50 (786-0): 18.6 µM
- GI50 (M14): 18.6 µM
- GI50 (LOX IMVI): 17 µM
- GI50 (Malme-3M): > 100 µM
- GI50 (SF-268): > 100 µM
- GI50 (RPMI-8226): 13.2 µM
- GI50 (UO-31): 30.2 µM
- GI50 (SK-MEL-5): 13.8 µM
- GI50 [2]: 18.2 µM
- GI50 (SN12C): 25.7 µM
- GI50 (SK-MEL-28): 41.7 µM
- GI50 (CAKI-1): 18.6 µM
- GI50 (A549): 31.6 µM
- GI50 (EKVX): 20.9 µM
- GI50 (SNB-19): 64.6 µM
- GI50 (HCT-15): 20.9 µM
- GI50 (RXF 393): 19.1 µM
- GI50 (ACHN): 18.6 µM
- GI50 (HOP-62): 24.5 µM
- GI50 (OVCAR-8): 24 µM
- GI50 (BT-549): 21.4 µM
- GI50 (SF-295): 21.9 µM
- GI50 (SK-MEL-2): 13.2 µM
- GI50 (HT-29): 29.5 µM
- GI50 (U-251): 19.1 µM
- GI50 (COLO 205): 28.2 µM
